Assay results from ChEMBL document CHEMBL4513216, “Probing the Open Global Health Chemical Diversity Library for Multistage-Active Starting Points for Next-Generation Antimalarials” (ACS Infect Dis, 2020).

Experiment: Toxicity liver stage against HepG2, at 10uM
Assay type: cell-based
Design: test concentration 10 uM, cell line HepG2-A16-CD81EGFP
Conditions: human, HepG2-A16-CD81EGFP cells; read-out: INHIBITION
Method in brief: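 Uninfected HepG2-A16-CD81EGFP cells, 3 × 10^3 per well, 1536-well, plated on prespotted compound at 10 μM final, parasite-free screening media added to match infected plates; puromycin 10 μM positive, DMSO 0.5% negative; run in parallel with 48 h PbLuc assay at 37 °C, 5% CO2; viability by CellTiter-Glo luminescence, normalized to controls.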

Row | SMILES | cytotoxicity at 10 µM [%]
1 | Cc1nc2c(Nc3cccc(C#N)c3)nc(N)nc2n1C | -1.87
2 | COCCOc1ccc(CNc2cnc3ccccc3n2)cn1 | 8.15
3 | c1ccc(O[C@H]2COCCN(Cc3c[nH]c4ccccc34)C2)cc1 | -0.347
4 | Cc1cc(C(=O)N2CCOC[C@H](Oc3cccnc3)C2)c(C(F)(F)F)o1 | 3.11
5 | COCCOc1ccnc(-c2noc([C@@H]3CCCN3C3CCC3)n2)c1 | -8.46
6 | CN1CCN(C(=O)c2cn(Cc3ccccc3)c3ncccc23)CC1 | -6.63
7 | CSc1ccc(C(=O)N2CC(=O)N(Cc3ccccc3)CC(O)C2)cc1 (centres undefined) | -0.426
8 | CCOC(=O)Cc1csc(NC(=O)c2cc3n(n2)CCCO3)n1 | -11.9
9 | CC(C)(C)C(=O)NCCn1ccc(-c2ccccn2)n1 | 6.47
10 | O=C1NCCC12CN(CC1CC1)CC21CCNCC1 (centres undefined) | -5.31
11 | Cc1cccc(N2CC[C@@H]3[C@@H](CO[C@H]3CNC(=O)c3ccco3)C2)n1 | -1.67
12 | CC(=O)N1CC[C@@H]2CN(Cc3cccc(Cl)c3)S(=O)(=O)[C@@H]2CC1 | -10.8
13 | Cc1csc([C@@H]2C[C@@H]3CCN(C(=O)c4cnccn4)C[C@H]3O2)n1 | 2.08
14 | Cc1c(Cl)cccc1NC(=O)Cn1cc(C(=O)O)ccc1=O | -5.21
15 | COc1cccc(-n2ccc3nc(N4CCCC4)ncc3c2=O)c1 | 5.92
16 | O=C(c1cnc2ccc(F)cc2c1NCc1ccccn1)N1CCCC1 | 3
17 | Cc1c(C(=O)O)cnn1-c1ccc(-c2nc(C(C)C)no2)cn1 | -3.42
18 | Cc1noc(C2CCCCN2C(=O)NC2CCCC2)n1 (centres undefined) | 2.4
19 | O=C1CC[C@H]2[C@H](CCN2C(=O)C2CCCO2)N1CCN1CCCC1 (some centres undefined) | -4.66
20 | CCOC(=O)c1sc(NC(=O)C(C)(C)C)c(C#N)c1C | 9.04
21 | O=C(NCCCN1CCOCC1)c1ccn(COc2ccc(F)cc2)n1 | 7.16
22 | Cc1nn(CCCNC(=O)C2CCN(S(C)(=O)=O)CC2)cc1Br | -7.24

Row | SMILES | cytotoxicity at 10 µM [%]
23 | CCN1C(=O)C(C)(C)c2cc(NC(=O)c3ccn(CC)n3)ccc21 | 9.65
24 | CCn1cc(S(=O)(=O)N2CCCC3(CC=CNC3=O)C2)c(C)n1 (centres undefined) | -7.56
25 | OCC(CO)N1CCC(c2nccnc2Nc2cnccn2)CC1 | -10.5
26 | CC(=O)N1CCN([C@@H]2CN(C(=O)Cc3ccccc3C)C[C@H]2O)CC1 | -6.94
27 | CC1CCc2n[nH]c(C(=O)NCCCc3ccccn3)c2C1 (centres undefined) | -24.3
28 | CN(C)c1cc(C2CCCN(S(=O)(=O)c3cn(C)cn3)C2)ccn1 (centres undefined) | -14.4
29 | CC(C)(C)C(O)CN1CCN(Cc2cccc(C#N)c2)CC1 (centres undefined) | 3.7
30 | Cc1nnc(NCc2ccc(Br)cc2)o1 | 1.66
31 | COC(=O)[C@H](C)NC(=O)Cc1c(C)nc2cc(=O)[nH]n2c1C | -1.51
32 | Cc1nc2cc(F)cc(C(=O)N3CCN(CC(C)O)CC3)c2nc1C (centres undefined) | 4.5
33 | CCNC(=O)c1ccc(NC(=O)N(C)Cc2cc(C)on2)cc1 | -4.22
34 | COCCN1CCC(CNC(=O)CCc2cc(F)ccc2F)C1 (centres undefined) | -4.05
35 | CC(c1ccc(S(N)(=O)=O)cc1)N(C)C(=O)c1ccccc1I (centres undefined) | -0.629
36 | CNC(=O)NC(=O)C(C)Nc1ccccc1OCCOC (centres undefined) | 2.24
37 | Cc1cccc(CNC(Cn2cncn2)c2ccccc2)c1C (centres undefined) | -5.23
38 | COc1c(CNC2CCN(CC(=O)NC3CC3)CC2)c(C)nn1C | 7.76
39 | Cc1c(F)cc(C(=O)NCC(F)(F)F)cc1NCC(=O)N(C)C | 10.2
40 | c1cc(-c2noc(-c3cc(C4CC4)[nH]n3)n2)cc(N2CCCCC2)n1 | 3.05
41 | CCn1c(C)nnc1CN(C)C1CCN(Cc2sc(C)nc2C)C1 (centres undefined) | 6.47
42 | Cc1ccc(C(=O)NC2CCN(Cc3noc(C(C)(C)C)n3)CC2)s1 | 1.33
43 | Cc1cccc(-c2nc(CN3CC(n4nc(C)cc4C)C3)no2)c1 | 1.37
44 | O=C(c1cccc(-n2cnnn2)c1)N1CCC2(CC1)OCCO2 | -126

Row | SMILES | cytotoxicity at 10 µM [%]
45 | COCCn1ccc2cc(NC(=O)COC)ccc21 | 0.82
46 | CC(C)(C)c1n[nH]c(C2CN(C(=O)c3cnc[nH]3)CCO2)n1 (centres undefined) | 0.152
47 | CC1CN(C(=O)Nc2cccc(CN3CCOC3=O)c2)CCO1 (centres undefined) | -7
48 | Cc1ncsc1CCN1CCC(N(C)Cc2ncc(C(C)C)o2)C1 (centres undefined) | -7.49
49 | Clc1ccc(NCc2nnc(C3CC3)o2)cc1Cl | -12.4
50 | Cc1nc(C)n(Cc2cccc(NC3CCN(C)C3=O)c2)n1 (centres undefined) | -0.519
51 | Cc1cc(NC(=O)CN2CCCC(Cn3cncn3)C2)on1 (centres undefined) | 1.68
52 | Cc1c(C(=O)NC2(C#N)CCCC2)nnn1-c1ccccc1Cl | -6.75
53 | Cc1noc(C)c1CSC1CCCN(c2cnn(C)c2)C1=O (centres undefined) | 16.8
54 | COCc1nc(CNc2cccc(-c3ncon3)c2)cs1 | 1.22
55 | O=C1CCC(C(=O)NCCOc2ccccc2-c2ccccc2)CN1 (centres undefined) | 5.47
56 | CC(C(=O)NC1CCCCC1)N1CCc2[nH]nc(C(F)(F)F)c2C1 (centres undefined) | 5.15
57 | CCN(CCCNC(=O)c1cc2cccc(F)c2o1)S(C)(=O)=O | 4.35
58 | CN(C)c1nc(CNC(=O)N[C@H](CO)c2ccccc2)cs1 | 11.7
59 | O=S(=O)(CCCNCCn1cccn1)c1ccccc1 | 5.96
60 | OC(COc1ccccc1Br)COC1CCOCC1 (centres undefined) | -8
61 | CCc1cnc(N2CCN(Cc3ccno3)CC2)s1 | -2.54
62 | CC(C(=O)N(C)C)S(=O)(=O)c1cc2c(cc1Cl)OCCO2 (centres undefined) | 7.71
63 | Cc1nn(C)c(C)c1C1CCCN1c1ncnc2[nH]ccc12 (centres undefined) | 3.45
64 | CC(C)c1nsc(N2CCn3c(nnc3C(F)(F)F)C2)n1 | 5.83
65 | COc1ccc(CCC(=O)N(C(C)C)C2CCOCC2)cc1 | -11.8
66 | Cc1cc(CN2CCN(S(=O)(=O)c3c(C)c(Cl)cc(C)c3Cl)CC2)on1 | -8.87

Row | SMILES | cytotoxicity at 10 µM [%]
67 | O=C(CCOc1ccccc1F)N1CCC(O)CC1 | -14
68 | CC(CO)(NC(=O)Nc1nncs1)C1CCCCC1 (centres undefined) | 4.17
69 | CC(O)CNc1nc(-c2cccnc2)nc2c1CCC2 (centres undefined) | 9.8
70 | COCC1CN(C(=O)Nc2cc(Cl)cc(Cl)c2)CCO1 (centres undefined) | -4.44
71 | CCC(C)CN(C)C(=O)NCc1ccccc1-n1cccn1 (centres undefined) | 8.75
72 | O=C(NCC1CC1)C1CSCN1S(=O)(=O)c1cccc(F)c1 (centres undefined) | -14.3
73 | Cc1cc(C)n(CC2CN(Cc3cccc(C(N)=O)c3)CCO2)n1 (centres undefined) | -4.97
74 | COCC(=O)N1CC[C@H]2C[C@H](c3nc(C)no3)O[C@@H]2C1 | -76.1
75 | COc1ccc2c(c1)OCC(Cc1cc(N3CCCC3)cnn1)C2 (centres undefined) | -18.1
76 | CCc1ccc(CN2CCCC(c3nn(C)c(=O)n3CC)C2)nc1 (centres undefined) | 1.93
77 | CCn1c(-c2ccccc2)nn(CC(=O)NCCc2ccc(C)s2)c1=O | 7.69
78 | CC(C)Oc1cccc(F)c1C(C(=O)O)N1CCCC1 (centres undefined) | -3.33
79 | CSCCCN1CCc2nc(N(C)C)nc(N3CCC(O)CC3)c2C1 | -4.67
80 | CN(Cc1ccccc1CN1CCCC1)c1ncnc2[nH]ccc12 | 8.53
81 | O=S(=O)(c1ccc(-c2nc3c([nH]2)CCNC3)cc1)N1CCCC1 | -2.09
82 | Cc1cc(CC(=O)N2CCN(CC(C)C)[C@@H]3CS(=O)(=O)C[C@@H]32)ccc1F | -2.22
83 | CCCNc1ncc(CN2CCC3(CCNC(=O)CC3)CC2)cn1 | -166
84 | Cn1ccnc1-c1ccc(NCC2COCCO2)nn1 (centres undefined) | 9.3
85 | COc1cccc2c1OCC(CNC(=O)COCC(F)(F)C(F)F)C2 (centres undefined) | -134
86 | CCOC(=O)N1CCN(CC(=O)Nc2nnc(CC)s2)CC1 | -8.94
87 | COc1ccccc1[C@@H]1CN(CC(=O)N2CCCCC2)C[C@H]1C(=O)O | -2.82
88 | CS(=O)(=O)N1CCC(c2nnc(Cn3ccnc3)n2C2CC2)CC1 | -1.24

Row | SMILES | cytotoxicity at 10 µM [%]
89 | CCCN(CC)c1cc(C2CCNCC2)nc(C)n1 | -7.33
90 | COC(=O)N1CC(C)=C(C)CN1C(=O)Nc1ccc(Cl)cc1 | -7.97
91 | CCC(N)c1ccccc1OCC(=O)N1CCCC1 (centres undefined) | -5.16
92 | CC(C(=O)NCCOc1ccc(F)cc1)n1cncn1 (centres undefined) | -1.46
93 | Cc1cc(CN2CCN(C(=O)NCc3cccs3)CC2)no1 | -11.6
94 | Cc1cnn(CC2CCCCN2C(=O)c2n[nH]c3ccccc23)c1 (centres undefined) | -8.25
95 | Cc1cnn(C2CCCN(C(=O)c3cn(-c4ccccc4)nc3C)C2)c1 (centres undefined) | -5.46
96 | Cc1nn(C)c(N(C)C)c1CNCc1ccnc(N2CCCC2)c1 | -11.4
97 | Cc1cnc(CN(C)C2CCN(Cc3nnc(C4CC4)o3)C2)o1 (centres undefined) | 5.25
98 | O=C(CCCOc1cccc(F)c1)N1CCCC(n2cccn2)C1 (centres undefined) | -16
99 | CN1N=C(C(=O)Nc2cc(F)ccc2OCC2CCCO2)CCC1=O (centres undefined) | -8
100 | CC(CNCc1ccc(Cl)c(Cl)c1)Oc1ccccn1 (centres undefined) | -0.291
101 | COC(C)(C)C(=O)N1CCC(c2cc(CN(C)C)n(C)n2)CC1 | 0.748
102 | O=C(NCCN1CCCC1)c1nc2c(o1)CN(C(=O)c1cccnc1)C2 | -1.08
103 | Cc1cccc(CN2C[C@@H]3[C@@H](C(=O)NCC(C)C)CCS(=O)(=O)[C@@H]3C2)c1 | -2.63
104 | COCCN1C[C@H](OCc2csc(C)n2)[C@H]2COC[C@H]21 | -6.08
105 | Cn1cc(CN2CCC[C@]3(C(=O)O)CN(c4ncccn4)C[C@@H]3C2)cn1 | 4.89
106 | CN(C)C(=O)CN1CC[C@H]2CN(S(C)(=O)=O)C[C@@H]2C1=O | -13.1
107 | O=C1N(Cc2cccnc2)CCC12CCCN(c1ncc(F)cn1)C2 (centres undefined) | -1
108 | O=C(N1CCOCC1)N1C[C@@H]2CC[C@H]1CN(C1Cc3ccccc3C1)C2 | -4.55
109 | COCCOCC1(CNCc2ccc(F)cc2)C[C@@H](O)[C@@H](O)C1 (some centres undefined) | -3.1
